Results from different studies.
Protocols differ between the studies behind these lines.
GRM2: Metabotropic glutamate receptor 2 (GRM2, Homo sapiens, UniProt Q14416)
RET: Proto-oncogene tyrosine-protein kinase receptor Ret (RET, Homo sapiens, UniProt P07949)
NMUR1: Neuromedin-U receptor 1 (NMUR1, Homo sapiens, UniProt Q9HB89)
EPHX2: Bifunctional epoxide hydrolase 2 (EPHX2, Homo sapiens, UniProt P34913)
Maob: Amine oxidase [flavin-containing] B (Maob, Rattus norvegicus, UniProt P19643)
ALPI: Intestinal-type alkaline phosphatase (ALPI, Bos taurus, UniProt P19111)
JAK2: Tyrosine-protein kinase JAK2 (JAK2, Homo sapiens, UniProt O60674)

SMILES	target	assay	setting	IC50
COc1ccc(-c2cc(C(N)=O)ncc2OCc2ccnc(F)c2)c(F)c1	GRM2	ion flux, antagonist	–	0.046 µM
Cc1ccc(C(=O)Nc2ccc(Oc3cc4cnn(C)c4cc3-c3cn[nH]c3)c(F)c2)c(=O)n1-c1ccc(F)cc1	RET	enzyme activity, inhibitor	–	0.59 µM
CC(C)C[C@H](NC(=O)[C@H](Cc1ccccc1)NC(=O)[C@@H](N)Cc1ccc(O)cc1)C(=O)N[C@@H](Cc1ccccc1)C(=O)N[C@@H](CCCNC(=N)N)C(=O)N1CCC[C@H]1C(=O)N[C@@H](CCCNC(=N)N)C(=O)N[C@@H](CC(N)=O)C(N)=O	NMUR1	ligand displacement, radioligand	–	0.000661 µM
CCN1CCN(Cc2ccc(NC(=O)Nc3ccc(Oc4cc(NC)ncn4)cc3)cc2C(F)(F)F)CC1	Dual specificity mitogen-activated protein kinase kinase 4 (MAP2K4, Homo sapiens, UniProt P45985)	enzyme activity, inhibitor, ADP detection	–	40 µM
CCCC(CNC(=O)Nc1ccccc1F)C1C2CC3CC(C2)CC1C3 (centres unmarked)	EPHX2	enzyme activity, inhibitor, fluorescence	–	0.106 µM
CC(=NN=C1CS(=O)(=O)N(C)c2ccccc21)c1sccc1Br	Maob	enzyme activity, inhibitor, fluorescence	–	3.82 µM
O=C(CCCCCCCCc1ccc(O)c(O)c1)c1c(O)cccc1O	EPHX2	enzyme activity, inhibitor, fluorescence	–	25.9 µM
CC(C)(C)n1nc(-c2cnc3cc(OC4CC4)ccc3c2)c(C(N)=O)c1N	Mitogen-activated protein kinase kinase kinase 10 (MAP3K10, Homo sapiens, UniProt Q02779)	cell-free assay	–	> 10 µM
Nc1nc(NCc2ccccc2CO)c2[nH]cnc2n1	Methylated-DNA--protein-cysteine methyltransferase (MGMT, Homo sapiens, UniProt P16455)	enzyme activity, inhibitor	30 min	> 1000 µM
O=C(Nc1ccccc1)NC12CC3CC(CC(C3)C1)C2	EPHX2	enzyme activity, inhibitor, fluorescence	–	0.0165 µM
COc1ccc(N2CC3=C(C2=O)C(c2ccccc2O)NC(=O)N3)cc1 (centres unmarked)	ALPI	enzyme activity, inhibitor, absorbance	–	4.87 µM
O=C1N=C(Nc2ccccc2)S/C1=C\c1ccccc1OCc1cn(Cc2ccccc2Br)nn1	Aldo-keto reductase family 1 member B1 (AKR1B1, Homo sapiens, UniProt P15121)	enzyme activity, inhibitor, absorbance	pH 6.2	37 µM
CC(C)CCC[C@@H](C)[C@H]1CC[C@H]2[C@@H]3C[C@@H](NCCc4c[nH]cn4)[C@@]4(O)C[C@@H](O)CC[C@]4(C)[C@H]3CC[C@]12C	EPHX2	enzyme activity, inhibitor	–	> 100 µM
O=C(Cc1ccc(Nc2ncnc3[nH]ccc23)cc1)Nc1ccc(F)c(Cl)c1	RET	enzyme activity, inhibitor, mobility shift	–	> 20 µM
CC(C)C[C@H](NC(=O)[C@H](Cc1ccccc1)NC(=O)[C@H](Cc1ccc(O)cc1)NC(=O)CNC(=O)[C@H](CCCNC(=N)N)NC(=O)[C@H](CO)NC(=O)[C@H](CCC(N)=O)NC(=O)[C@H](CO)NC(=O)[C@H](C)NC(=O)[C@H](Cc1ccccc1)NC(=O)[C@@H]1CCCN1C(=O)[C@H](CO)NC(=O)[C@H](CCC(N)=O)NC(=O)[C@H](Cc1ccccc1)NC(=O)[C@H](CCC(=O)O)NC(=O)[C@H](CCC(=O)O)NC(=O)[C@H](CC(=O)O)NC(=O)[C@@H](NC(=O)[C@H](CCCNC(=N)N)NC(=O)[C@@H](N)Cc1ccccc1)C(C)C)C(=O)N[C@@H](Cc1ccccc1)C(=O)N[C@@H](CCCNC(=N)N)C(=O)N1CCC[C@H]1C(=O)N[C@@H](CCCNC(=N)N)C(=O)N[C@@H](CC(N)=O)C(N)=O	NMUR1	ligand displacement, radioligand	–	0.000107 µM
CC12CC3(C)CC(C)(C1)CC(NC(=O)Nc1ccccc1F)(C2)C3	EPHX2	enzyme activity, inhibitor, fluorescence	–	0.0943 µM
Cc1cnc(-c2ccc(-c3ccc(NC(=O)Nc4c(F)cc(F)cc4F)cc3F)c3c2C(=O)NC3)[nH]1	RET	enzyme activity, inhibitor	–	0.0148 µM
Cn1ccc(COc2cnc(C(N)=O)cc2-c2ccc(F)cc2)n1	GRM2	ion flux, antagonist	–	0.058 µM
CCC(C)(O)C(=O)N1CCC(NC(=O)Nc2ccc(OC(F)(F)F)c(F)c2)CC1 (centres unmarked)	EPHX2	enzyme activity, inhibitor	–	9e-05 µM

SMILES	target	assay	setting	IC50
O=C1NC2=C(C(=O)N(Cc3ccc(F)cc3)C2)C(c2ccccc2O)N1 (centres unmarked)	ALPI	enzyme activity, inhibitor, absorbance	–	1.27 µM
CC(=NN=C1CS(=O)(=O)N(C)c2ccccc21)c1ccc([N+](=O)[O-])s1	Maob	enzyme activity, inhibitor, fluorescence	–	1.25 µM
COc1ccc(N2CC3=C(C2=O)C(c2ccc(O)cc2)NC(=O)N3)cc1 (centres unmarked)	ALPI	enzyme activity, inhibitor, absorbance	–	9.43 µM
CN1c2ccccc2C(=NN=Cc2cc3ccc(Cl)cc3nc2Cl)CS1(=O)=O	Maob	enzyme activity, inhibitor, fluorescence	–	1.21 µM
COc1ccc(-c2cc(C(N)=O)ncc2OCc2ccc(OC)nc2)c(F)c1	GRM2	ion flux, antagonist	–	0.224 µM
Oc1c2ccccc2c2c3c(cccc13)N=N2	JAK2	enzyme activity, inhibitor	–	0.736 µM
COc1ccc(-c2cc(C(N)=O)ncc2OCc2ccnc(OC)c2)c(F)c1	GRM2	ion flux, antagonist	–	0.135 µM
CC(=NN=C1CS(=O)(=O)N(C)c2ccccc21)c1cc(C)sc1C	Maob	enzyme activity, inhibitor, fluorescence	–	2.61 µM
O=C1NC2=C(C(=O)N(c3ccc(Cl)cc3)C2)C(c2ccccc2O)N1 (centres unmarked)	ALPI	enzyme activity, inhibitor, absorbance	–	2.94 µM
COc1ccc2c(Oc3ccc4c(C(=O)Nc5ccccc5N)cccc4c3)ccnc2c1	RET	enzyme activity, inhibitor	–	> 0.5 µM
O=C1NC2=C(C(=O)N(c3ccc(F)cc3)C2)C(c2ccc(O)cc2)N1 (centres unmarked)	ALPI	enzyme activity, inhibitor, absorbance	–	2.5 µM
CC(=NN=C1CS(=O)(=O)N(C)c2ccccc21)c1cccs1	Maob	enzyme activity, inhibitor, fluorescence	–	1.98 µM
O=C1NC2=C(C(=O)N(c3nc4ccccc4[nH]3)C2)C(c2ccc(O)cc2)N1 (centres unmarked)	ALPI	enzyme activity, inhibitor, absorbance	–	11.3 µM
CN1CCN(c2ccc(Nc3ncc4cc(C#N)c(=O)n(C5CCCC5)c4n3)cc2)CC1	MAP/microtubule affinity-regulating kinase 4 (MARK4, Homo sapiens, UniProt Q96L34)	enzyme activity, inhibitor	–	0.403 µM
CNC(=O)c1cc2c(Oc3ccc(NC(=O)C4(C(=O)Nc5ccc(F)cc5)CC4)cc3)ccnc2cc1OC	Tyrosine-protein kinase Lck, phosphorylated (LCK, Homo sapiens, UniProt P06239)	enzyme activity, inhibitor, radiometric	–	0.01 µM
O=c1cc(-c2ccc(O)c(-c3c(O)cc(O)c4c(=O)cc(-c5ccc(O)cc5)oc34)c2)oc2cc(O)cc(O)c12	JAK2	enzyme activity, inhibitor	–	5 µM
CC(=NN=C1CS(=O)(=O)N(C)c2ccccc21)c1cc(C)cs1	Maob	enzyme activity, inhibitor, fluorescence	–	3.83 µM
O=c1[nH]c2c(Br)cccc2n1C1CCN(S(=O)(=O)c2ccc(I)cc2)CC1	N-glycosylase/DNA lyase (OGG1, Homo sapiens, UniProt O15527)	enzyme activity, inhibitor	–	14 µM
COc1ccc(-c2cc(C(N)=O)ncc2OCc2cn(C)cn2)c(F)c1	GRM2	ion flux, antagonist	–	0.092 µM
